Experimental data as given in ChEMBL document CHEMBL1649139, “A novel gene, erm(41), confers inducible macrolide resistance to clinical isolates of Mycobacterium abscessus but is absent from Mycobacterium chelonae” (2009).
In brackets after ≈: the same amount, converted by molar mass.

Tests used:
Type in all cases: functional
[1] = system: Mycobacteroides abscessus; assay: Antimicrobial activity against Mycobacterium abscessus isolate MC879 at day 5 by broth microdilution method; conditions: isolate MC879, 120 h
In short: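 Clarithromycin MIC by broth microdilution following CLSI guidelines. Organisms were preincubated […], for 3 days before the assay. This allowed at least two generations, judged by the rise in turbidity. The MIC was read at the stated day, with incubation extended from day 3 to as long as 14 days.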

[2] = system: Mycobacteroides abscessus; assay: Antimicrobial activity against Mycobacterium abscessus isolate MC958 at day 9 preincubated with 0.1 ug/ml erythromycin for 3 days by broth microdilution method
[3] = system: Mycobacteroides abscessus; assay: Antimicrobial activity against Mycobacterium abscessus isolate MC879-2 at day 9 preincubated with 0.1 ug/ml erythromycin for 3 days by broth microdilution method
[4] = system: Mycobacteroides abscessus; assay: Antimicrobial activity against Mycobacterium abscessus isolate MC720 at day 9 by broth microdilution method; conditions: isolate MC720, 216 h
In short: (§1)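 Clarithromycin MIC by broth microdilution following CLSI guidelines. Before testing, organisms were preincubated for 3 days in medium alone or in clarithromycin or erythromycin (0.01–1 μg/ml), long enough for at least two generations judged by turbidity increase. MICs were read on day 3 and again on extended incubation out to day 14.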

[5] = system: Mycobacteroides abscessus; assay: Antimicrobial activity against Mycobacterium abscessus isolate MC958 on day 14 by broth microdilution method; conditions: isolate MC958, 336 h
[6] = system: Mycobacteroides abscessus; assay: Antimicrobial activity against Mycobacterium abscessus isolate MC879-2 at day 14 preincubated with 0.1 ug/ml for 3 days by broth microdilution method
[7] = system: Mycobacteroides abscessus; assay: Antimicrobial activity against Mycobacterium abscessus isolate MC724 at day 14 by broth microdilution method; conditions: isolate MC724, 336 h; in short: as §1
[8] = system: Mycobacteroides abscessus; assay: Antimicrobial activity against Mycobacterium abscessus isolate MC723 at day 7 preincubated with 0.1 ug/ml for 3 days by broth microdilution method; in short: as §1
[9] = system: Mycobacteroides abscessus; assay: Antimicrobial activity against Mycobacterium abscessus isolate MC879 at day 3 preincubated with 0.1 ug/ml erythromycin for 3 days by broth microdilution method
In short: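 To test inducible resistance, cultures were preincubated for 3 days in clarithromycin or erythromycin, within 0.01–1 μg/ml. The period was set so cultures passed at least two generations, judged by turbidity increase. Clarithromycin MIC was then determined by CLSI-conforming broth microdilution and read on the stated day, from day 3 up to 14.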

[10] = system: Mycobacteroides abscessus; assay: Antimicrobial activity against Mycobacterium abscessus isolate MC958 at day 9 preincubated with 0.1 ug/ml for 3 days by broth microdilution method
[11] = system: Mycolicibacterium smegmatis; assay: Antimicrobial activity against Mycobacterium smegmatis transformed with erm allele Mycobacterium abscessus isolate MC720 preincubated with 2 ug/ml erythromycin for 20 to 24 hrs by broth microdilution method
[12] = system: Mycobacteroides abscessus; assay: Antimicrobial activity against Mycobacterium abscessus isolate MC879-2 at day 7 by broth microdilution method; conditions: isolate MC879-2, 168 h
[13] = system: Mycobacteroides abscessus; assay: Antimicrobial activity against Mycobacterium abscessus isolate MC1082 at day 7 by broth microdilution method; conditions: isolate MC1082, 168 h
In short: (§2)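 Clarithromycin MIC by CLSI-conforming broth microdilution. Before testing, cultures were preincubated for 3 days, either in medium alone or in clarithromycin or erythromycin (tested range 0.01–1 μg/ml). Preincubation ran for at least two generations, judged by turbidity increase. Plates were read on day 3 and on extended incubation at days 5 to 14.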

[14] = system: Mycobacteroides abscessus; assay: Antimicrobial activity against Mycobacterium abscessus isolate MC1082 at day 5 by broth microdilution method; conditions: isolate MC1082, 120 h; in short: as §2
[15] = system: Mycolicibacterium smegmatis; assay: Antimicrobial activity against Mycobacterium smegmatis transformed with erm allele Mycobacterium abscessus isolate MC1082 by broth microdilution method
[16] = system: Mycobacteroides abscessus; assay: Antimicrobial activity against Mycobacterium abscessus isolate MC723 at day 3 preincubated with 0.1 ug/ml for 3 days by broth microdilution method; in short: as §1
[17] = system: Mycobacteroides abscessus; assay: Antimicrobial activity against Mycobacterium abscessus isolate MC1448 at day 7 preincubated with 0.1 ug/ml erythromycin for 3 days by broth microdilution method; in short: as §1
[18] = system: Mycobacteroides abscessus; assay: Antimicrobial activity against Mycobacterium abscessus isolate MC1082 at day 7 preincubated with 0.1 ug/ml for 3 days by broth microdilution method; in short: as §2
[19] = system: Mycobacteroides abscessus; assay: Antimicrobial activity against Mycobacterium abscessus isolate MC1028 at day 14 preincubated with 0.1 ug/ml erythromycin for 3 days by broth microdilution method; in short: as §2
[20] = system: Mycobacteroides abscessus; assay: Antimicrobial activity against Mycobacterium abscessus isolate MC719 at day 3 preincubated with 0.1 ug/ml for 3 days by broth microdilution method; in short: as §1
[21] = system: Mycobacteroides abscessus; assay: Antimicrobial activity against Mycobacterium abscessus isolate MC720 at day 5 by broth microdilution method; conditions: isolate MC720, 120 h; in short: as §1
[22] = system: Mycobacteroides abscessus; assay: Antimicrobial activity against Mycobacterium abscessus isolate MC879-2 at day 14 preincubated with 0.1 ug/ml erythromycin for 3 days by broth microdilution method
[23] = system: Mycobacteroides abscessus; assay: Antimicrobial activity against Mycobacterium abscessus isolate MC719 at day 14 by broth microdilution method; conditions: isolate MC719, 336 h; in short: as §1
[24] = system: Mycobacteroides abscessus; assay: Antimicrobial activity against Mycobacterium abscessus isolate MC879 on day 10 by broth microdilution method; conditions: isolate MC879, 240 h
[25] = system: Mycobacteroides abscessus; assay: Antimicrobial activity against Mycobacterium abscessus isolate MAB30 at day 3 by broth microdilution method; conditions: isolate MAB30, 72 h; in short: as §2
[26] = system: Mycobacteroides abscessus; assay: Antimicrobial activity against Mycobacterium abscessus isolate MC958 at day 9 by broth microdilution method; conditions: isolate MC958, 216 h
[27] = system: Mycobacteroides abscessus; assay: Antimicrobial activity against Mycobacterium abscessus isolate MAB30 at day 7 preincubated with 0.1 ug/ml for 3 days by broth microdilution method; in short: as §2
[28] = system: Mycobacteroides abscessus; assay: Antimicrobial activity against Mycobacterium abscessus isolate MAB30 at day 3 preincubated with 0.1 ug/ml for 3 days by broth microdilution method; in short: as §2
[29] = system: Mycobacteroides abscessus; assay: Antimicrobial activity against Mycobacterium abscessus isolate MC720 at day 3 preincubated with 0.1 ug/ml erythromycin for 3 days by broth microdilution method; in short: as §1
[30] = system: Mycobacteroides abscessus; assay: Antimicrobial activity against Mycobacterium abscessus isolate MC879 on day 14 by broth microdilution method; conditions: isolate MC879, 336 h
[31] = system: Mycobacteroides abscessus; assay: Antimicrobial activity against Mycobacterium abscessus isolate MC720 at day 14 preincubated with 0.1 ug/ml erythromycin for 3 days by broth microdilution method; in short: as §1
[32] = system: Mycobacteroides abscessus; assay: Antimicrobial activity against Mycobacterium abscessus isolate MC719 at day 9 preincubated with 0.1 ug/ml erythromycin for 3 days by broth microdilution method; in short: as §1
[33] = system: Mycobacteroides abscessus; assay: Antimicrobial activity against Mycobacterium abscessus isolate MC720 at day 7 by broth microdilution method; conditions: isolate MC720, 168 h
In short: (§3)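 Clinical M. abscessus isolates were preincubated for 3 days, either in medium alone or in clarithromycin or erythromycin at 0.01 to 1 μg/ml, allowing at least two generations of growth judged by turbidity. The clarithromycin MIC was then determined by CLSI-conforming broth microdilution, with plates read on day 3 and on extended incubation (days 5 to 14).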

[34] = system: Mycobacteroides abscessus; assay: Antimicrobial activity against Mycobacterium abscessus isolate MC723 at day 14 by broth microdilution method; conditions: isolate MC723, 336 h; in short: as §1
[35] = system: Mycobacteroides abscessus; assay: Antimicrobial activity against Mycobacterium abscessus isolate MC724 at day 5 preincubated with 0.1 ug/ml for 3 days by broth microdilution method; in short: as §3
[36] = system: Mycobacteroides abscessus; assay: Antimicrobial activity against Mycobacterium abscessus isolate MC723 at day 7 preincubated with 0.1 ug/ml erythromycin for 3 days by broth microdilution method; in short: as §1

Compound: CC[C@H]1OC(=O)[C@H](C)[C@@H](O[C@H]2C[C@@](C)(OC)[C@@H](O)[C@H](C)O2)[C@H](C)[C@@H](O[C@@H]2O[C@H](C)C[C@H](N(C)C)[C@H]2O)[C@](C)(OC)C[C@@H](C)C(=O)[C@H](C)[C@@H](O)[C@]1(C)O [CLARITHROMYCIN]
- MIC [1]: 1 µg/mL (≈ 1.34 µM)
- MIC [2]: > 32 µg/mL
- MIC [3]: > 32 µg/mL
- MIC [4]: > 32 µg/mL
- MIC [5]: 32 µg/mL (≈ 42.8 µM)
- MIC [6]: > 32 µg/mL
- MIC [7]: > 32 µg/mL
- MIC [8]: > 32 µg/mL
- MIC [9]: ≤ 0.5 µg/mL
- MIC [10]: > 32 µg/mL
- MIC [11]: 16 µg/mL
- MIC [12]: > 32 µg/mL
- MIC [13]: ≤ 0.5 µg/mL
- MIC [14]: ≤ 0.5 µg/mL
- MIC [15]: ≤ 0.5 µg/mL
- MIC [16]: ≤ 0.5 µg/mL
- MIC [17]: > 32 µg/mL
- MIC [18]: ≤ 0.5 µg/mL
- MIC [19]: ≤ 0.5 µg/mL
- MIC [20]: ≤ 0.5 µg/mL
- MIC [21]: 1 µg/mL (≈ 1.34 µM)
- MIC [22]: > 32 µg/mL
- MIC [23]: > 32 µg/mL
- MIC [24]: 32 µg/mL (≈ 42.8 µM)
- MIC [25]: ≤ 0.5 µg/mL
- MIC [26]: > 32 µg/mL
- MIC [27]: ≤ 0.5 µg/mL
- MIC [28]: ≤ 0.5 µg/mL
- MIC [29]: ≤ 0.5 µg/mL
- MIC [30]: 32 µg/mL (≈ 42.8 µM)
- MIC [31]: > 32 µg/mL
- MIC [32]: > 32 µg/mL
- MIC [33]: 8 µg/mL (≈ 10.7 µM)
- MIC [34]: > 32 µg/mL
- MIC [35]: 4 µg/mL (≈ 5.35 µM)
- MIC [36]: > 32 µg/mL
